The values that follow come from PubChem BioAssay.

Active and inactive are the calls of the source. Unless noted, no stated cut-off is given here; in the data, active means inhibition above about 30%; inactive means the rest.

Experiment [1] in a line: Her2 expression decrease, cell viability multiplex – SKBR3 breast tumor cells, AlphaScreen, ATP viability, primary screen (AID 461;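 active means Her2 level under about 52% in both replicate screens, with viability over 70% of control, limit read from the data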;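 on Her2 level: lower value means less Her2 protein in the cells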;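 on viability: percent of carrier control wells set as 100% viability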). The settings on record: SKBR3 Her2 protein level, 18-24 h, measured here: SKBR3 viability, ATP luminescence, at 10 µM.
For experiment [2], the target named is Receptor tyrosine-protein kinase erbB-2 (Homo sapiens) (UniProt P04626). The description is as above. The following applies: 18-24 h, at 10 µM, stronger effect = lower value.
Sequence of Receptor tyrosine-protein kinase erbB-2 (Homo sapiens) (P04626 whole entry, looked up): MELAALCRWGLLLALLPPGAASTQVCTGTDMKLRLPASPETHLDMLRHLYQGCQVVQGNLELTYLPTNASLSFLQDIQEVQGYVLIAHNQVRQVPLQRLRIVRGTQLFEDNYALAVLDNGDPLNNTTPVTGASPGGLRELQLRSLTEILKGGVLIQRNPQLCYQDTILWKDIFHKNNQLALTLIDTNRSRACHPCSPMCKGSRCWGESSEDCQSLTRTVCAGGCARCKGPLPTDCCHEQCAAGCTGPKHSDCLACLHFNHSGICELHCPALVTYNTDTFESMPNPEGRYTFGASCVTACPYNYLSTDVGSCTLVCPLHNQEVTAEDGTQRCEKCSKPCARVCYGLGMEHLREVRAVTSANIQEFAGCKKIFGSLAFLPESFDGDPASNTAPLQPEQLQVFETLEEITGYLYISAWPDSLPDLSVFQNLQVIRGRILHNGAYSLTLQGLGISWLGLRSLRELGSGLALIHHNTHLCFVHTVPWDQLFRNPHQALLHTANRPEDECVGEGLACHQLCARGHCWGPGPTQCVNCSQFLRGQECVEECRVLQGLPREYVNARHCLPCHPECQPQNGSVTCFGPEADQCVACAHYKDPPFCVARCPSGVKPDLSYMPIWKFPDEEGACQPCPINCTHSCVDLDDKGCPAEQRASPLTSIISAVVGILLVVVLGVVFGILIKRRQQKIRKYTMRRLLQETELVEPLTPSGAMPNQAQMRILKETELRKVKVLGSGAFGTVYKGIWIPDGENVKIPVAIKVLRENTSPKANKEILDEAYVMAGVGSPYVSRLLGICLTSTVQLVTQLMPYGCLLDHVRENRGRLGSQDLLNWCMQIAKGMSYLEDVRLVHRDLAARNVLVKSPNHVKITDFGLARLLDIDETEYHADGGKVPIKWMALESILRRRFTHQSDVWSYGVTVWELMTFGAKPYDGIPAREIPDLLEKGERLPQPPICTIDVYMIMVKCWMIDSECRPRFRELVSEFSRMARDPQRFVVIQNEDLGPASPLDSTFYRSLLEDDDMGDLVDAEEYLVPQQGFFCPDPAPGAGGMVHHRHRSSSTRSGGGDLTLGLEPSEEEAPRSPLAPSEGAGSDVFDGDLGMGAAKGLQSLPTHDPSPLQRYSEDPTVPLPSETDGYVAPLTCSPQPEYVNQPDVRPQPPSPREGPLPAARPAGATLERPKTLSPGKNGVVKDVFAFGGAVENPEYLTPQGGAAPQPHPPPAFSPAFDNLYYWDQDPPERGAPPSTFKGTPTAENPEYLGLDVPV
Experiment [3] can be described thus: reduced viability of SK-BR-3 breast cancer cells – cell-based, 24 h, human, pilot screen (AID 572;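 active means viability at or below 10% of carrier control in both of two separate runs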;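 further: compound exposure lasted between 18 and 24 h rather than exactly 24 h; 100% = carrier-treated control wells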). The following applies: SK-BR-3 viability, CellTiter-Glo luminescence, at 10 µM, stronger effect = lower value.
Experiment [4] can be described thus: HUVEC growth inhibition – cell-based, human, primary screen (AID 575;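 active means viability at or below 30% in both replicate assays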;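 further: 100% = median of untreated cell wells with 0.1% DMSO on each plate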). The settings on record: HUVEC proliferation, CellTiter-Glo luminescence, 72 h; at 10 µM; stronger effect = lower value. The gist of the method: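 Test system: primary human umbilical vein endothelial cells; medium: endothelial basal medium with 2% FBS plus growth supplements; dosing: 10 µM compound only; times: 72 h treatment at 37 °C; signal: CTG luminescence; read-out: % viability relative to median vehicle-well signal on each plate; control set: vehicle and MePR control wells; plate: 384-well, collagen-coated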

Experiment [5] in a line: H69AR cell proliferation blockers – human, duplicate replicates, primary screen (AID 580;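 active means viability at or under a set limit in both replicates, limit being median viability minus 3 SD, cut at about 48% in these data, passing the limit was not always enough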;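 further: 100% = mean luminescence of untreated wells and 0% = no signal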). The settings on record: H69AR lung tumor cells viability, ATP luminescence, 72 h; at 10 µM; stronger effect = lower value.
Experiment [6] is described as follows: MRP1 drug-resistance reversers in H69AR cells – cell-based, doxorubicin co-treatment, pilot screen (AID 601;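 active means viability loss from added drug above about 55%, and viability with drug at most 40%, in both replicates, limit read from the data, passing the limit was not always enough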). The settings on record: CellTiter-Glo, 72 h, at 10 µM; for differential viability (reversal): stronger effect = higher value.
Experiment [7] in a line: yeast transport mutant growth inhibition pilot in 384-well plates, post-Golgi transport modulator project (AID 636; in the data active means inhibition above about 31%). The following applies: absorbance 615 nm, about 18 h, stronger effect = higher value.
Experiment [8] is described as follows: growth suppression of yeast trafficking mutant, preliminary HTS, modulators of trafficking downstream of Golgi apparatus project, 1536-format plate, OD 615 nm (AID 637). The settings on record: yeast transport mutant growth, absorbance 615 nm, 18 h; stronger effect = higher value.
The mark [9] stands for this setting: H69AR cells + 2 uM doxorubicin, measured here: viability with 2 uM doxorubicin, stronger effect = lower value.
[10] abbreviates: H69AR cells, compound alone cytotoxicity.

`O=C(Nc1ccc(F)cc1F)NC1CC(=O)N(Cc2ccccc2)C1` (stereo not given): the viability in experiment [1] was 92.5%; in experiment [3], 92.5% (inactive); in experiment [4], 109% (inactive); in experiment [5], 95.1% (inactive); in experiment [6] (setting [9]), 94.8%; in experiment [6] (setting [10]), 95.1%. Besides, the Her2 level in experiment [2] was 89.5% (inactive). Also, in experiment [6] (H69AR cells + 2 uM doxorubicin), the differential viability (reversal) is 0.32% (inactive). Besides, the results for the inhibition in experiment [7] and in experiment [8] were 1.78% (inactive) and 26.2% (inactive), respectively.

Take `Cc1nc2ccccc2n1CCC(=O)Nc1cccc(F)c1`: the viability in experiment [1] was 88%; in experiment [3], 88% (inactive); in experiment [4], 93.6% (inactive); in experiment [5], 79.9% (inactive); in experiment [6] (setting [9]) it was 90%; in experiment [6] (setting [10]) it was 79.9%. Moreover, the Her2 level in experiment [2] was 90% (inactive). For the same molecule, the differential viability (reversal) in experiment [6] (H69AR cells + 2 uM doxorubicin) is -10.1% (inactive). Also, the inhibition in experiment [7] was 0.38% (inactive); in experiment [8] it was -5.33% (inactive).

For `Cc1ccc(N2CC(C(=O)N3CCN(C(=O)c4ccco4)CC3)CC2=O)cc1` (stereo not given), the viability was 96.5% in experiment [1]; 96.5% (inactive) in experiment [3]; 104% (inactive) in experiment [4]; 96.1% (inactive) in experiment [5]; 98.1% in experiment [6] (setting [9]); 96.1% in experiment [6] (setting [10]). In addition, the Her2 level in experiment [2] was 91% (inactive). Besides, the differential viability (reversal) in experiment [6] (H69AR cells + 2 uM doxorubicin) is -1.97% (inactive). The inhibition was 0.39% (inactive) in experiment [7] and -1.29% (inactive) in experiment [8].

Regarding `CCOCCCNC(=O)C1CCN(S(=O)(=O)N(CC(C)C)CC(C)C)CC1`, the viability in experiment [1] is 121%; in experiment [3], 121% (inactive); in experiment [4], 97.9% (inactive); in experiment [5] it was 111% (inactive); in experiment [6] (setting [9]), 87.3%; in experiment [6] (setting [10]), 111%. Moreover, the Her2 level in experiment [2] was 100% (inactive). The differential viability (reversal) in experiment [6] (H69AR cells + 2 uM doxorubicin) was 24% (inactive). For the same molecule, the inhibition was -4.13% (inactive) in experiment [7] and 2.1% (inactive) in experiment [8].

For `CCOc1ccc(S(=O)(=O)Nc2cccc(Cl)c2)cc1`, the viability was 86% in experiment [1]; 86% (inactive) in experiment [3]; 50.7% (inactive) in experiment [4]; 18.8% (active) in experiment [5]; 60.7% in experiment [6] (setting [9]); 18.8% in experiment [6] (setting [10]). For the same molecule, the Her2 level in experiment [2] is 74.5% (inactive). Also, the differential viability (reversal) in experiment [6] (H69AR cells + 2 uM doxorubicin) was -41.9% (inactive). Moreover, the inhibition in experiment [7] is -5.07% (inactive); in experiment [8], -3.28% (inactive).

In the case of `COc1ccc(CC(=O)OCc2nnc(C3COc4ccccc4O3)o2)cc1OC` (stereo not given), the viability is 116% in experiment [1]; 116% (inactive) in experiment [3]; 91.3% (inactive) in experiment [4]; 104% (inactive) in experiment [5]; 83.7% in experiment [6] (setting [9]); 104% in experiment [6] (setting [10]). The Her2 level in experiment [2] was 104% (inactive). Moreover, the differential viability (reversal) in experiment [6] (H69AR cells + 2 uM doxorubicin) is 19.8% (inactive). Further, the results for the inhibition in experiment [7] and in experiment [8] were -2% (inactive) and -1.64% (inactive), respectively.

Take `CCOC(=O)c1[nH]c(C)c(C(=O)N(C)C)c1C`: the viability in experiment [1] is 110%; in experiment [3], 110% (inactive); in experiment [4], 103% (inactive); in experiment [5], 95.6% (inactive); in experiment [6] (setting [9]), 96.6%; in experiment [6] (setting [10]) it was 95.6%. Besides, in experiment [2], the Her2 level was 88.5% (inactive). Besides, the differential viability (reversal) in experiment [6] (H69AR cells + 2 uM doxorubicin) is -0.97% (inactive). The inhibition in experiment [7] is -5.79% (inactive); in experiment [8], -7.3% (inactive).

Consider `Cn1cc(Br)c(C(=O)NC2CCCCC2)n1`, for which the viability in experiment [1] was 102%; in experiment [3], 102% (inactive); in experiment [4] it was 96.7% (inactive); in experiment [5], 94.3% (inactive); in experiment [6] (setting [9]) it was 90.9%; in experiment [6] (setting [10]), 94.3%. Also, in experiment [2], the Her2 level was 112% (inactive). The differential viability (reversal) in experiment [6] (H69AR cells + 2 uM doxorubicin) was 3.45% (inactive). Moreover, the figures for the inhibition in experiment [7] and in experiment [8] were 3.33% (inactive) and 0.79% (inactive), respectively.

Take `CCOC(=O)C1(C)NC(c2ccc(OC)c(OC)c2)C2C(=O)N(CC)C(=O)C21` (stereo not given): the viability is 96.5% in experiment [1]; 96.5% (inactive) in experiment [3]; 89.2% (inactive) in experiment [4]; 101% (inactive) in experiment [5]; 93.8% in experiment [6] (setting [9]); 101% in experiment [6] (setting [10]). In experiment [2], the Her2 level was 106% (inactive). The differential viability (reversal) in experiment [6] (H69AR cells + 2 uM doxorubicin) is 7.14% (inactive). Also, the inhibition is -0.41% (inactive) in experiment [7] and -1.27% (inactive) in experiment [8].

Turning to `O=C(CCc1nc2ccccc2s1)OCC(=O)N1CCN(C(=O)c2ccco2)CC1`, the viability in experiment [1] was 117%; in experiment [3], 117% (inactive); in experiment [4] it was 91.1% (inactive); in experiment [5], 90.5% (inactive); in experiment [6] (setting [9]), 86.8%; in experiment [6] (setting [10]), 90.5%. The Her2 level in experiment [2] was 93.5% (inactive). The differential viability (reversal) in experiment [6] (H69AR cells + 2 uM doxorubicin) is 3.61% (inactive). For the same molecule, the inhibition in experiment [7] is -5.41% (inactive); in experiment [8] it was -0.48% (inactive).

Consider `O=C(NC1CCCC1)C(c1ccco1)N(Cc1ccccc1)C(=O)c1csnn1` (stereo not given), for which the viability in experiment [1] is 88.5%; in experiment [3], 88.5% (inactive); in experiment [4] it was 76.4% (inactive); in experiment [5], 97.5% (inactive); in experiment [6] (setting [9]), 95.9%; in experiment [6] (setting [10]) it was 97.5%. Further, the Her2 level in experiment [2] is 76% (inactive). For the same molecule, the differential viability (reversal) in experiment [6] (H69AR cells + 2 uM doxorubicin) was 1.57% (inactive). Besides, the inhibition was -8.65% (inactive) in experiment [7] and 4.44% (inactive) in experiment [8].

For the molecule `CC(=O)OC1c2ccccc2C(=O)N1c1ccccc1C` (stereo not given), the viability in experiment [1] was 100%; in experiment [3], 100% (inactive); in experiment [4], 99.9% (inactive); in experiment [5], 105% (inactive); in experiment [6] (setting [9]), 91.2%; in experiment [6] (setting [10]), 105%. For the same molecule, the Her2 level in experiment [2] is 106% (inactive). Also, in experiment [6] (H69AR cells + 2 uM doxorubicin), the differential viability (reversal) is 14.2% (inactive). In addition, the inhibition in experiment [7] is 0.64% (inactive); in experiment [8], 0.83% (inactive).

Take `CCOC(=O)Cn1c(CN2CCN(c3cccc(Cl)c3)CC2)nc2c1c(=O)[nH]c(=O)n2C`: the viability in experiment [1] is 92.5%; in experiment [3], 92.5% (inactive); in experiment [4], 69% (inactive); in experiment [5] it was 72.5% (inactive); in experiment [6] (setting [9]) it was 78.7%; in experiment [6] (setting [10]) it was 72.5%. Also, the Her2 level in experiment [2] was 87% (inactive). For the same molecule, in experiment [6] (H69AR cells + 2 uM doxorubicin), the differential viability (reversal) was -6.24% (inactive). In addition, the figures for the inhibition in experiment [7] and in experiment [8] were 0% (inactive) and 1.17% (inactive), respectively.

`O=C(COC(=O)c1ccccc1O)Nc1ccc(OC(F)F)cc1`: the viability in experiment [1] was 78%; in experiment [3], 78% (inactive); in experiment [4], 93.7% (inactive); in experiment [5], 93.2% (inactive); in experiment [6] (setting [9]), 90.5%; in experiment [6] (setting [10]), 93.2%. The Her2 level in experiment [2] is 123% (inactive). For the same molecule, the differential viability (reversal) in experiment [6] (H69AR cells + 2 uM doxorubicin) was 2.67% (inactive). Moreover, the inhibition is 5.14% (inactive) in experiment [7] and 32.4% (active) in experiment [8].

As to `CCOC(=O)c1c(C)[nH]c(C(=O)Cn2c(=O)oc3ccccc32)c1C`, the viability in experiment [1] was 102%; in experiment [3], 102% (inactive); in experiment [4], 108% (inactive); in experiment [5], 89.5% (inactive); in experiment [6] (setting [9]), 86.6%; in experiment [6] (setting [10]), 89.5%. Also, in experiment [2], the Her2 level was 93.5% (inactive). In addition, the differential viability (reversal) in experiment [6] (H69AR cells + 2 uM doxorubicin) is 2.91% (inactive). Further, the inhibition was -3.97% (inactive) in experiment [7] and 0.33% (inactive) in experiment [8].

For `S=C(c1cccs1)N1CCCC1`, the viability is 90.5% in experiment [1]; 90.5% (inactive) in experiment [3]; 96.7% (inactive) in experiment [4]; 100% (inactive) in experiment [5]; 89.3% in experiment [6] (setting [9]); 100% in experiment [6] (setting [10]). Moreover, the Her2 level in experiment [2] was 110% (inactive). Besides, the differential viability (reversal) in experiment [6] (H69AR cells + 2 uM doxorubicin) is 11.2% (inactive). Moreover, the inhibition was 0.52% (inactive) in experiment [7] and -8.52% (inactive) in experiment [8].
